Here are results for 20 compounds from PubChem BioAssay AID624064 (Broad Institute, 2012).

Experiment [1] can be described thus: P. aeruginosa growth delay under iron chelation, dose response, whole organism, OD600, EDDHA, dry powder, set 7 (AID 624064). The conditions noted are these: P. aeruginosa growth with EDDHA, OD600, 24-30 h; at 120 µM (top of the series). A digest of the protocol: (§1)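 system = Pseudomonas aeruginosa whole cells, strain ATCC 15692 | amount = bacterial inoculum at final OD600 of 0.0000005 | buffer or medium = succinate M9 medium, pH 7.0, iron-limited with 2 µM EDDHA (final) | detection = OD600 absorbance | times = bacterial growth with compound for 24-30 h at 37 °C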

For experiment [2], the system named is P. aeruginosa growth with EDDHA, OD600, 24-30 h. The description is as above. In outline: as §1

Active and inactive are the calls of the source.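 The calls were made as follows: active = fitted curve reaching 35% inhibition at both 405 and 600 nm absorbance, in duplicate, within twice the top valid dose; inactive = the rest, including signal rising instead of falling.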

For the compound `Clc1ccc(C(c2cccc(Cl)n2)c2nn[nH]n2)cc1` (stereo not given), the activity change, negative = inhibition in experiment [1] was 11.3% (inactive).

For the compound `CCCCC(c1ccc(Cl)cc1)c1nn[nH]n1` (stereo not given), in experiment [1], the activity change, negative = inhibition was -5.82% (inactive). Turning to `CN(C)CCCC(C#N)c1ccc(Cl)cc1` (stereo not given), the activity change, negative = inhibition in experiment [1] is -12.9% (inactive). For the compound `CN(C)CCCC(C#N)c1ccc(F)cc1` (stereo not given), the activity change, negative = inhibition in experiment [1] was -34.3% (inactive). Same read-out and setting: next, `N#CC(c1ccc(C(F)(F)F)c(Cl)n1)c1ccccc1OC(F)(F)F` (stereo not given): -8.43% (inactive). The same measure, in the same setting: the result for `CCCCC(C#N)c1ccc(F)cn1` (stereo not given) reads -4.82% (inactive); that for `COCCC(C#N)c1ccc(F)cc1` (stereo not given), -1.09% (inactive). The same measure, in the same setting: next, `CCCCC(C#N)c1ccc(Cl)cc1` (stereo not given): 13.2% (inactive). Turning to `N#CC(c1ccc(Cl)cc1)N1CCCC1` (stereo not given), the activity change, negative = inhibition in experiment [1] is -7.6% (inactive).

Turning to `COCCC(C#N)c1ccc(Cl)cc1` (stereo not given), the activity change, negative = inhibition in experiment [1] was -16.8% (inactive).

`COCCOCCC(C#N)c1ccc(Cl)cc1` (stereo not given): the activity change, negative = inhibition in experiment [1] is 2.11% (inactive).

As for `N#CC(c1ccc(Cl)cc1)c1ccccn1` (stereo not given), the activity change, negative = inhibition in experiment [1] was -30.8% (inactive). For `N#CC(c1ccc(F)cc1)c1cccc(Cl)n1` (stereo not given), the activity change, negative = inhibition in experiment [1] is -35.8% (inactive). Same read-out and setting: the result for `CCCCC(C#N)c1ccccn1` (stereo not given) reads 11% (inactive); that for `COCCOCCC(C#N)c1ccc(F)cc1` (stereo not given), -18.1% (inactive). Turning to `CCCCC(C#N)c1ccc(F)cc1` (stereo not given), in experiment [2], the AC35 is > 120 µM (inactive). Regarding `N#Cc1cccc(C(C#N)c2ccc(F)cc2)n1` (stereo not given), the activity change, negative = inhibition in experiment [1] was -25.4% (inactive). Same read-out and setting: the result for `COCCNC(C#N)c1ccc(Cl)cc1` (stereo not given) reads -0.512% (inactive); that for `CCCCC(C#N)c1ccc(Cl)cn1` (stereo not given), -2.96% (inactive). Regarding `N#CC1c2ccc(Cl)cc2CCc2cccnc21` (stereo not given), the activity change, negative = inhibition in experiment [1] was 31.2% (inactive).
